Assay results: ChEMBL document CHEMBL1124378, “Synthesis and pharmacological evaluation of a series of 4-piperazinylpyrazolo[3,4-b]- and -[4,3-b][1,5]benzodiazepines as potential anxiolytics” (J Med Chem, 1989)

Assays:
[1] = test system: Mus musculus; test: Dose below which no catalepsy was observed at any time period (following p.o. dosing); format: functional
In short: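 CFW mice (21-23 g), three per group, dosed orally in water or 0.5% carboxymethylcellulose. Checked at 0.25, 2.5 and 5.0 h for holding one hind limb on a 2-cm rubber bung and staying on a vertical grid, judged against a control by a trained observer.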

[2] = test system: Mus musculus; test: Compound administered perorally was evaluated for the hypothermia (rectal temperature) in mice; format: functional
In short: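 Groups of three CFW mice (21-23 g) received oral compound in water or 0.5% carboxymethylcellulose. Rectal temperature was taken at 0.25, 2.5 and 5.0 h. Mean change from the group's initial mean was summed over the three times. Hypothermia scored if the summed reduction was >4 °C.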

[3] = test system: Rattus norvegicus; test: Rotarod response in rat to assess muscular incoordination (following p.o. dosing); format: functional
In short: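 Male Olac-Wistar rats (140-150 g), five per group, fed ad libitum, dosed orally. Tested 1 and 2 h later on a horizontal rod (2 rpm, 32 mm diameter), maximum 30 s. Mean time compared with vehicle controls by Mann-Whitney U test, significant at p < 0.05.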

[4] = molecular target: D(2) dopamine receptor (Bos taurus) (UniProt P20288); test: Inhibition of [3H]spiperone binding to Dopamine receptor D2 from calf caudate
[5] = molecular target: Muscarinic acetylcholine receptor; test: Compound was evaluated for the inhibition of [3H]QNB binding to Muscarinic acetylcholine receptor from male Olac rat brain.
[6] = test system: Rattus norvegicus; test: Compound administered perorally was evaluated for the conditioned avoidance response in rats; format: functional
In short: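 Olac-Wistar rats (120-130 g) trained to cross a shuttle box on a 5-s buzzer, with mild shock if no response within 1 s after it ends. Only high-responders used. Groups of five were dosed orally in water or 0.5% carboxymethylcellulose 1 h 50 min before testing. After 10-min habituation they were tested 20 min. Blockade = shocks as % of stimuli presented.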

SMILES	EDmin [1] [mg/kg]	EDmin [2] [mg/kg]	ED [3] [mg/kg]	IC50 [4] [µM]	IC50 [5] [µM]	ED [6] [mg/kg]
CN1CCN(C2=Nc3cc(C(=O)c4ccccc4)ccc3Nc3nn(C)cc32)CC1	>400	>400	>50	> 10	> 1	>50
CCn1cc2c(n1)Nc1cc(Cl)c(Cl)cc1N=C2N1CCN(C)CC1	200	50	20	3.8	> 1	>20
Cn1cc2c(n1)Nc1ccc(F)cc1N=C2N1CCCCC1	>400	400	>50	> 10	> 10	50
Cn1cc2c(n1)Nc1ccc(F)cc1N=C2N1CCN(CCO)CC1	>200	>200	>50	5.1	> 100	>50
CN1CCN(C2=Nc3cc(C(F)(F)F)ccc3Nc3nn(C)cc32)CC1	200	50	>30	1.6	> 10	25
CN1CCN(C2=Nc3ccc(Cl)cc3Nc3nn(C)cc32)CC1	>400	100	>50	> 10	> 100	>50
CN1CCN(C2=Nc3cc(S(C)(=O)=O)ccc3Nc3nn(C)cc32)CC1	>200	>200	>50	> 10	> 100	
Cc1c2c(nn1C)C(N1CCN(C)CC1)=Nc1cc(F)ccc1N2				> 10		
CCOC(=O)N1CCN(C2=Nc3cc(F)ccc3Nc3nn(C)cc32)CC1	>200	>200	>50	> 10	> 100	>50
Cn1cc2c(n1)Nc1ccc(Cl)cc1N=C2N	>25	25	>50	> 10	> 100	>25
CN(C)CCNC1=Nc2cc(F)ccc2Nc2nn(C)cc21	>400	>400	>50	> 10	6.1	>50
CN1CCN(C2=Nc3c(Cl)cccc3Nc3nn(C)cc32)CC1	>400	25	>50	0.86	> 100	>50
Cn1cc2c(n1)Nc1ccc(F)cc1N=C2N1CCN(Cc2ccccc2)CC1	>200	50	50	2.7	> 100	>50
CN1CCN(C2=Nc3cccc(Cl)c3Nc3nn(C)cc32)CC1	184	184	>50	4.7	> 100	>50
CN1CCN(C2=Nc3cc(I)ccc3Nc3nn(C)cc32)CC1	50	50	25	> 1		>20
Cn1cc2c(n1)Nc1ccc(F)cc1N=C2N1CCOCC1	>400	200	>50	> 100	> 100	>50
Cn1cc2c(n1)Nc1ccc(F)cc1N=C2N1CCN(CC2CC2)CC1	100	50	30	0.9	> 10	>15
